Assays:
[1] = cited from earlier work
EP24.15 = conditions: read-out: Ki for inhibiting EP24.15; cited from earlier work
male Sprague Dawley rats = experiment: Bradykinin-induced thermal hyperalgesia, paw withdrawal latency; format: in vivo; conditions: rat hindpaw i.pl., JA-2 5 μM 25 μl 30 min before BK 0.1 μM 25 μl; n=6-10
Outline: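 Male Sprague-Dawley rats (200-250 g), tested in the light phase after 30 min acclimation. Blinded Hargreaves thermal latency, with baseline set near 10 s and a 20 s cutoff, taken as the mean of triplicate readings at least 30 s apart. Intraplantar s.c. vehicle (50% DMSO/0.9% saline) or test compound (5 μM), 25 μl; latency read 30 min later. BK (0.1 or 1 μM, 25 μl) then injected into the same paw; latency read at 5 min.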

EP24.16 = conditions: EP24.15 preferentially over EP24.16; cited from earlier work
[2] = prolonged incubation in various tissues; cited from earlier work

Compound | potentiation of antinociceptive effects of co-administered opioid peptides ([1]; co-administered with Met-enkephalin-Arg-Gly-Leu and dynorphin A1-8) | antinociception ([1]; intracerebroventricular administration, time and dose-dependent) | Ki (EP24.15) | effect on response to sub-threshold BK (0.1 μM), thermal hyperalgesia (male Sprague Dawley rats) | times more potent at inhibiting EP24.15 than EP24.16 (selectivity) (EP24.16) | retention of activity after incubation in tissues (stability) [2]
N-[1-(R,S)-carboxy-3-phenylpropyl]-Ala-Ala-Tyr-p-aminobenzoate [cFP] | potentiate the antinociceptive effects | significant antinociception | – | – | – | –
C[C@H](NC(CCc1ccccc1)C(=O)O)C(=O)NC(C)(C)C(=O)N[C@@H](Cc1ccc(O)cc1)C(=O)Nc1ccc(C(=O)O)cc1 (stereo partly drawn) [JA-2] | – | – | 23 nM | resulted in a nociceptive response | 20-30 fold | retains its activity after prolonged incubation in various tissues

Source: paper PMC3114295 (Pain, 2011)
